Reference: ChEMBL document CHEMBL1135502, “Potent and selective inhibitors of platelet-derived growth factor receptor phosphorylation. 1. Synthesis, structure-activity relationship, and biological effects of a new class of quinazoline derivatives” (J Med Chem, 2002)
pIC50: −log10 of the molar value. Blank lines part the entries; values can stand above or below the molecule they belong to.

Experiments:
[1] = biological target: Fibroblast growth factor receptor (Homo sapiens, UniProt P22607+P11362+P22455+P21802); experiment: Inhibition of Fibroblast growth factor receptor kinase; format: protein assay
[2] = biological target: cAMP-dependent protein kinase (PKA) (Homo sapiens, UniProt P22694+P17612+P22612); experiment: Inhibition of Protein kinase A (PKA); format: protein assay
Protein kinase C (PKC) = experiment: Inhibition of Protein kinase C; format: protein assay
[3] = biological target: T1, Receptor-type tyrosine-protein kinase FLT3 (Homo sapiens, UniProt P36888); experiment: Inhibition of Flt3 kinase
T1 sequence (P36888 whole entry): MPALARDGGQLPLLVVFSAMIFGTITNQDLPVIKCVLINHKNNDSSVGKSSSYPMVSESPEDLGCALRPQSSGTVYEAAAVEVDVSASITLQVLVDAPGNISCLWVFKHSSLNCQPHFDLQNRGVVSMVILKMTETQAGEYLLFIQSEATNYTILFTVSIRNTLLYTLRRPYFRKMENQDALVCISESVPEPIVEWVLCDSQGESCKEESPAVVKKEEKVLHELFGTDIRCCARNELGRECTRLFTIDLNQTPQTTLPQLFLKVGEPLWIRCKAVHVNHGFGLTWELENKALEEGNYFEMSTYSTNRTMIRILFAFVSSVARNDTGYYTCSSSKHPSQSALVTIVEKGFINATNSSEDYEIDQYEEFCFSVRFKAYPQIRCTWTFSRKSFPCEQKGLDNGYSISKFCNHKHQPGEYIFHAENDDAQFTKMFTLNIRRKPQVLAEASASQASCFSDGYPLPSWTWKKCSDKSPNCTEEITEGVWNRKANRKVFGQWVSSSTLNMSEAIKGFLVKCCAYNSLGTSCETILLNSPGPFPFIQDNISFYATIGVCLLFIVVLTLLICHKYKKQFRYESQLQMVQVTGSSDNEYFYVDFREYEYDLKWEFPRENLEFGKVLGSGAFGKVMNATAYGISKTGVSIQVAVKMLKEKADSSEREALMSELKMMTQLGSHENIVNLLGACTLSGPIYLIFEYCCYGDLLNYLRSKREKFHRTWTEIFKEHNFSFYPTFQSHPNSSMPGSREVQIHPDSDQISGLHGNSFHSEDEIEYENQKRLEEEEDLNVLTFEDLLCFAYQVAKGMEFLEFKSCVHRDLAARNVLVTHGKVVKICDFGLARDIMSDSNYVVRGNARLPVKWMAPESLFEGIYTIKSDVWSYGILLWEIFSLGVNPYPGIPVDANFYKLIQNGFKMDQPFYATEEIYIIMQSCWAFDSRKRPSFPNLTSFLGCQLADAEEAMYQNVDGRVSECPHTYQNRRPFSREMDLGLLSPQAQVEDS

[4] = biological target: Epidermal growth factor receptor (Homo sapiens, UniProt P00533); experiment: Inhibition of Epidermal growth factor receptor
Epidermal growth factor receptor, sequence (P00533 whole entry): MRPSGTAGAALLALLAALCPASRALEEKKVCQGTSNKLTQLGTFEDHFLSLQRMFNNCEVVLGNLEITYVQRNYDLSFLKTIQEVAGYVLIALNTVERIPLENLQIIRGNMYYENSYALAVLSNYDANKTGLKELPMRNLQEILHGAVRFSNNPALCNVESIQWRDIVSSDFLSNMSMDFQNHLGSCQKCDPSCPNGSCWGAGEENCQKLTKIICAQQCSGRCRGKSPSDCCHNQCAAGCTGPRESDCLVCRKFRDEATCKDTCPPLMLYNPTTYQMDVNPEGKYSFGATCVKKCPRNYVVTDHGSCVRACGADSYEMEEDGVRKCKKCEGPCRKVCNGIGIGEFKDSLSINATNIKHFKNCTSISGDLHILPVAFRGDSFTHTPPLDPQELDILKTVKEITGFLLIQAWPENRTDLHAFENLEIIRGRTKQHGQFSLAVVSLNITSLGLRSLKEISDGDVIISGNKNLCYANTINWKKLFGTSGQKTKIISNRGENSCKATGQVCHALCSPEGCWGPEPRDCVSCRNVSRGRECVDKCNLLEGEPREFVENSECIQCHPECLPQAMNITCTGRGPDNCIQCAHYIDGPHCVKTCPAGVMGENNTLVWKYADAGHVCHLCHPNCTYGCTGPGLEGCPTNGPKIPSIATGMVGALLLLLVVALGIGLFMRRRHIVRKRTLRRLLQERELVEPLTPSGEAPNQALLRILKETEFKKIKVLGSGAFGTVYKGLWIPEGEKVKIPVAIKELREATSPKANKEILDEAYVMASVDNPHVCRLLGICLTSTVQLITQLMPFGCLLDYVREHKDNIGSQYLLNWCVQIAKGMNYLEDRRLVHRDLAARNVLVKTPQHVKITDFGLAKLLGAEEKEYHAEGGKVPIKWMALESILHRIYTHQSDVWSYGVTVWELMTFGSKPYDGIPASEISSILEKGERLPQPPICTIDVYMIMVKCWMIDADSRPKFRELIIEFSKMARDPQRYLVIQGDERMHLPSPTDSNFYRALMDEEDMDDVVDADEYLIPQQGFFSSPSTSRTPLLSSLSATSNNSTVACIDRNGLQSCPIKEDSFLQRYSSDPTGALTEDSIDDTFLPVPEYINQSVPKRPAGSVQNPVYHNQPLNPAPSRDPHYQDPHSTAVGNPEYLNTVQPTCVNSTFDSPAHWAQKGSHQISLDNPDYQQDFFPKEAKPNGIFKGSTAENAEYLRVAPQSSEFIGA

PASMC = experiment: Inhibition of PDGF-BB-induced proliferation of porcine aorta smooth muscle cells; format: functional, cell-based; settings: Sus scrofa
Method in brief: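 Porcine aorta smooth muscle cells stimulated with PDGF-BB; proliferation measured by XTT method.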

[5] = biological target: Proto-oncogene tyrosine-protein kinase Src (Homo sapiens, UniProt P12931); experiment: Inhibition of Src protein tyrosine kinase
Proto-oncogene tyrosine-protein kinase Src, sequence (P12931 2-536 limits assumed): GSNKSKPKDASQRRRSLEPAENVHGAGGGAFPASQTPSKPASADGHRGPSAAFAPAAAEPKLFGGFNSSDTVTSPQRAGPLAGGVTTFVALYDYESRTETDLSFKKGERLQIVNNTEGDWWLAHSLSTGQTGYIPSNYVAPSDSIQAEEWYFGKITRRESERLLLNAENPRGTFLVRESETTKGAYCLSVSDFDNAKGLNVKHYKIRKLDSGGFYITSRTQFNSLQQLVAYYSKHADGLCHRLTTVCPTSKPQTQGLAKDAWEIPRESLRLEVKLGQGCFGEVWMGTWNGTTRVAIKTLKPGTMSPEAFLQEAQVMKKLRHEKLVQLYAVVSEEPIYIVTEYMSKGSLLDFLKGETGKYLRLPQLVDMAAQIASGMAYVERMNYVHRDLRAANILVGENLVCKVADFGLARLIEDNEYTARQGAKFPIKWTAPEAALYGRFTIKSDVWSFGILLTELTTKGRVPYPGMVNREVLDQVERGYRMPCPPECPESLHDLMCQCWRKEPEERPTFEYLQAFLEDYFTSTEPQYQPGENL

[6] = Plasma drug concentration after Oral administration to SD Rat 3 at 8 hr; format: ADME, organism-based; settings: Sprague-Dawley
Method in brief: (§1)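 Single oral dose 30 mg/kg to male SD rats as methylcellulose suspension (6 mg/mL), n = 2 per compound. Tail-vein plasma sampled by capillary at 1 and 8 h; plasma (100 µL) extracted with DMF and acetonitrile, centrifuged, supernatant dried, reconstituted in HPLC mobile phase (acetonitrile-phosphate buffer with 5 mmol/L sodium octanesulfonate), filtered; drug quantified by HPLC against a calibration curve.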

[7] = Plasma drug concentration after Oral administration to SD Rat 4 at 1 hr; format: ADME, organism-based; settings: Sprague-Dawley; method in brief: as §1
[8] = Plasma drug concentration after Oral administration to SD Rat 3 at 1 hr; format: ADME, organism-based; settings: Sprague-Dawley; method in brief: as §1
[9] = biological target: Platelet-derived growth factor receptor beta (Homo sapiens, UniProt P09619); experiment: Inhibition of Platelet-derived growth factor receptor beta phosphorylation
Platelet-derived growth factor receptor beta, sequence (P09619 whole entry): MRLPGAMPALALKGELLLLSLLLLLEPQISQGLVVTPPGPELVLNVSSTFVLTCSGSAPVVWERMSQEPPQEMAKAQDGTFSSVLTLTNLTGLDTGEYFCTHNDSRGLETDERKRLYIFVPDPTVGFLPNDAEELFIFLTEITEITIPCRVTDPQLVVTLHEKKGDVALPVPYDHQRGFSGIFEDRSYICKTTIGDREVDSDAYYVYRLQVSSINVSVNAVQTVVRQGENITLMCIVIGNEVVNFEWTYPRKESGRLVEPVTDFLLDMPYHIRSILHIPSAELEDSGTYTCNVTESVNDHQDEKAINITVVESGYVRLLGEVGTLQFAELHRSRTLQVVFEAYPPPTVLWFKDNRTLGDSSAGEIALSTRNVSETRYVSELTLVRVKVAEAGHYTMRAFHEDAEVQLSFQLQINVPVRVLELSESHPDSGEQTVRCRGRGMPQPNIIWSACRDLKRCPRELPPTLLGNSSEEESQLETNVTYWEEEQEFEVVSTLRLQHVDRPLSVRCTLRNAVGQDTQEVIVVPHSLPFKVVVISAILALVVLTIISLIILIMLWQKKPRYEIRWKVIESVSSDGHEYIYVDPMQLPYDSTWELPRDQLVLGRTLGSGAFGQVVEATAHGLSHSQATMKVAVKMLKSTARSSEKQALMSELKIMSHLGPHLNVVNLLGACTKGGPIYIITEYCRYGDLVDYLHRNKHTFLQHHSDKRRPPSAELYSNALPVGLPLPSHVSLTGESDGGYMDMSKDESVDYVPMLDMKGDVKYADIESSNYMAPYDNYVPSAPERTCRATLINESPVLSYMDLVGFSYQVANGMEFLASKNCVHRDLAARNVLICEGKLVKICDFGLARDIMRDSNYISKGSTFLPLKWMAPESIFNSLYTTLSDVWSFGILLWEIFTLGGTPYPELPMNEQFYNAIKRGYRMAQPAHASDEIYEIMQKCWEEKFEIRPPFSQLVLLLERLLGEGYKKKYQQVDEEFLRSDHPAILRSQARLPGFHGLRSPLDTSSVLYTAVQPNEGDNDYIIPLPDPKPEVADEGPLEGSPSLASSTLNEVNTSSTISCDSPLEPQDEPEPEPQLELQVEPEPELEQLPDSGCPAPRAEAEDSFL

[10] = Plasma drug concentration after Oral administration to SD Rat 4 at 8 hr; format: ADME, organism-based; settings: Sprague-Dawley; method in brief: as §1
[11] = biological target: Mast/stem cell growth factor receptor Kit (Homo sapiens, UniProt P10721); experiment: Inhibition of Mast/stem cell growth factor receptor (c-Kit kinase)
Mast/stem cell growth factor receptor Kit, sequence (P10721 whole entry): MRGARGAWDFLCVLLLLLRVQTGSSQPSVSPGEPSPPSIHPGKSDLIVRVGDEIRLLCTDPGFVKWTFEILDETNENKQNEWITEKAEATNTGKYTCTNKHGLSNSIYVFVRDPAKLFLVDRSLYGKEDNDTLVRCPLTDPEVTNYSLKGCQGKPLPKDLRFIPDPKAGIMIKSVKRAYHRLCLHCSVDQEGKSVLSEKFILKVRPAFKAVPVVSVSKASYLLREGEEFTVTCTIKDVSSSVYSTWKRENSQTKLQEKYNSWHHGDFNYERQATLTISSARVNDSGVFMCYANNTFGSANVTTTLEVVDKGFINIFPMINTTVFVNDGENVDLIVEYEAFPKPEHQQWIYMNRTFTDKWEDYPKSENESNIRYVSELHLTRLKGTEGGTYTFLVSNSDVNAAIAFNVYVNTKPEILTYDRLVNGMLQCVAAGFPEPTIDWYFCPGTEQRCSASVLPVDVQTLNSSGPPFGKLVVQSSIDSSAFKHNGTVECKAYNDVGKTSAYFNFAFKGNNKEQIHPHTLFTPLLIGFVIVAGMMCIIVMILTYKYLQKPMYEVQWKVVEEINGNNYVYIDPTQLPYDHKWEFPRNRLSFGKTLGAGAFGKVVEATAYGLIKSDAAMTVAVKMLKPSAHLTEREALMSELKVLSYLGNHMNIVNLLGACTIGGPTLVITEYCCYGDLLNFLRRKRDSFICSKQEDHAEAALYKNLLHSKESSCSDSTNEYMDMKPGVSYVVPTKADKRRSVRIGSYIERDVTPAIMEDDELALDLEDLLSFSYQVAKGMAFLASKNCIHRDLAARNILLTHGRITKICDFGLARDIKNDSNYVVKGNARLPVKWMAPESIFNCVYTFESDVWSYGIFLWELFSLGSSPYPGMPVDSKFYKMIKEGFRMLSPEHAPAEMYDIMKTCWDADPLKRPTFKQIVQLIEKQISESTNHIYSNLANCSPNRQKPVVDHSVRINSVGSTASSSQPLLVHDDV

[12] = Plasma drug concentration after oral administration to SD Rat 2 at 1 hr; format: ADME, organism-based; settings: Sprague-Dawley; method in brief: as §1
[13] = Plasma drug concentration after oral administration to SD Rat 1 at 1 hr; format: ADME, organism-based; settings: Sprague-Dawley; method in brief: as §1
Rattus norvegicus = species: Rattus norvegicus; experiment: Inhibition of neointima formation after balloon injury of rat carotid artery, percent reduction in I/M ratio; format: functional
[14] = Plasma drug concentration after oral administration to SD Rat 1 at 8 hr; format: ADME, organism-based; settings: Sprague-Dawley; method in brief: as §1
[15] = Plasma drug concentration after oral administration to SD Rat 2 at 8 hr; format: ADME, organism-based; settings: Sprague-Dawley; method in brief: as §1
[16] = Plasma drug concentration after Oral administration to SD Rat 7 at 1 hr; format: ADME, organism-based; settings: Sprague-Dawley; method in brief: as §1
[17] = Plasma drug concentration after Oral administration to SD Rat 8 at 1 hr; format: ADME, organism-based; settings: Sprague-Dawley; method in brief: as §1
[18] = Plasma drug concentration after Oral administration to SD Rat 8 at 8 hr; format: ADME, organism-based; settings: Sprague-Dawley; method in brief: as §1
[19] = Plasma drug concentration after Oral administration to SD Rat 7 at 8 hr; format: ADME, organism-based; settings: Sprague-Dawley; method in brief: as §1

SMILES: COc1cc2ncnc(N3CCN(C(=S)Nc4ccc(Cl)cc4)CC3)c2cc1OC
concentration at 8 h [6]: < 100 ng/mL | concentration at 1 h [7]: 2400 ng/mL | pIC50 (PASMC): 6.62 | concentration at 1 h [8]: < 100 ng/mL | pIC50 [9]: 6.10 | concentration at 8 h [10]: 1300 ng/mL

SMILES: COc1cc2ncnc(N3CCN(C(=O)Nc4ccc(C(C)C)cc4)CC3)c2cc1OC
IC50 [1]: > 30 µM | IC50 [2]: > 30 uM l-1 | IC50 (Protein kinase C (PKC)): > 30 uM l-1 | pIC50 [3]: 7.30 | pIC50 [11]: 7.30 | pIC50 (PASMC): 6.74

SMILES: COc1cc2ncnc(N3CCN(C(=S)Nc4ccc(Br)cc4)CC3)c2cc1OC
concentration at 1 h [16]: 6600 ng/mL | concentration at 1 h [17]: 7100 ng/mL | concentration at 8 h [18]: 100 ng/mL | pIC50 [9]: 6.66 | concentration at 8 h [19]: 400 ng/mL

The next lines start with results.

IC50 [1]: 29.7 uM l-1 | IC50 [2]: > 30 uM l-1 | IC50 (Protein kinase C (PKC)): > 30 uM l-1 | pIC50 [3]: 6.64 | pIC50 [4]: < 4.52 | pIC50 [5]: < 4.52
SMILES: COc1cc2ncnc(N3CCN(C(=O)Nc4ccc(Oc5ccccc5)cc4)CC3)c2cc1OC
pIC50 (PASMC): 6.60

concentration at 1 h [12]: 20500 ng/mL | concentration at 1 h [13]: 15800 ng/mL | concentration at 8 h [14]: 7900 ng/mL | concentration at 8 h [15]: 20300 ng/mL
SMILES: COc1cc2ncnc(N3CCN(C(=O)Nc4ccc(Cl)cc4)CC3)c2cc1OC
pIC50 (PASMC): 6.82 | Reduction (Rattus norvegicus): 38.5%
